Measurements from ChEMBL document CHEMBL4346665, “Synthesis and evaluation of tetrahydroquinolin-2(1H)-one derivatives as novel anti-pancreatic cancer agents via targeting autophagy” (Eur J Med Chem, 2019).
Active and inactive are the calls of the source. The rule behind the calls is not given here.

Key:
[1] = Toxicity in human PANC1 cells xenografted in nude mouse assessed as pathological changes in kidney at 30 mg/kg, ip administered every 3 days for 4 weeks post tumor inoculation by hematoxylin and eosin staining based assay; assay type: organism-based; settings: in vivo
Summary of the method: (§1)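 PANC-1 xenografts in nude mice. Dosing daily at 5, 10 or 20 mg/kg/day for 30 days, or 30 mg/kg every three days for the gemcitabine reference. Tumor volume from diameters and tumor weight at end of study. Body weight monitored, kidney and liver examined. T1-weighted MRI on day 30 with Gd-DTPA contrast via tail vein. Mean ± S.D., n = 5, vs control group.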

[2] = tested on: PANC-1; experiment: Antitumor activity against human PANC1 cells xenografted in nude mouse assessed as reduction in tumor size at 30 mg/kg, ip administered every 3 days for 4 weeks post tumor inoculation; assay type: functional, organism-based; summary of the method: as §1
[3] = Toxicity in human PANC1 cells xenografted in nude mouse assessed as change in body weight at 30 mg/kg, ip administered every 3 days for 4 weeks post tumor inoculation; assay type: organism-based; settings: in vivo; summary of the method: as §1
[4] = Toxicity in human PANC1 cells xenografted in nude mouse assessed as pathological changes in liver at 30 mg/kg, ip administered every 3 days for 4 weeks post tumor inoculation by hematoxylin and eosin staining based assay; assay type: organism-based; settings: in vivo; summary of the method: as §1
[5] = tested on: PANC-1; experiment: Antitumor activity against human PANC1 cells xenografted in nude mouse assessed as reduction in tumor weight at 30 mg/kg, ip administered every 3 days for 4 weeks post tumor inoculation; assay type: functional, organism-based; summary of the method: as §1
[6] = tested on: PANC-1; experiment: Induction of apoptosis in human PANC1 cells in nutrient-deprived medium assessed as live cells at 20 uM incubated for 24 hrs by Annexin V-FITC/PI double staining based flow cytometric analysis (reference value: 85.75 to 96.8%); assay type: functional
Summary of the method: (§2)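 PANC-1 cells under NDC exposed 24 h at 5.0, 10.0 or 20.0 µM. Annexin V-FITC/PI double staining, flow cytometric quantification of live, early apoptotic, late apoptotic and necrotic fractions. Arctigenin as positive control.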

[7] = tested on: PANC-1; experiment: Induction of apoptosis in human PANC1 cells in nutrient-deprived medium assessed as necrotic cells at 10 uM incubated for 24 hrs by Annexin V-FITC/PI double staining based flow cytometric analysis (reference value: 0 to 2.8%); assay type: functional; summary of the method: as §2
[8] = tested on: PANC-1; experiment: Growth inhibition of human PANC1 cells in nutrient-deprived medium incubated for 24 hrs by MTT assay; assay type: functional, cell-based; settings: PANC-1, 24 h
[9] = tested on: PANC-1; experiment: Growth inhibition of human PANC1 cells in nutrient-deprived medium at 10 uM incubated for 24 hrs by MTT assay (reference value: 0.0 +/- 1.9%); assay type: functional; settings: PANC-1, 24 h
[10] = tested on: PANC-1; experiment: Induction of apoptosis in human PANC1 cells in nutrient-deprived medium assessed as late apoptotic cells at 5 uM incubated for 24 hrs by Annexin V-FITC/PI double staining based flow cytometric analysis (reference value: 0 to 0.9%); assay type: functional; summary of the method: as §2
[11] = tested on: PANC-1; experiment: Induction of apoptosis in human PANC1 cells in nutrient-deprived medium assessed as necrotic cells at 20 uM incubated for 24 hrs by Annexin V-FITC/PI double staining based flow cytometric analysis (reference value: 0 to 2.8%); assay type: functional; summary of the method: as §2
[12] = tested on: PANC-1; experiment: Induction of apoptosis in human PANC1 cells in nutrient-deprived medium assessed as live cells at 5 uM incubated for 24 hrs by Annexin V-FITC/PI double staining based flow cytometric analysis (reference value: 85.75 to 96.8%); assay type: functional; summary of the method: as §2
[13] = tested on: PANC-1; experiment: Induction of apoptosis in human PANC1 cells in nutrient-deprived medium assessed as early apoptotic cells at 10 uM incubated for 24 hrs by Annexin V-FITC/PI double staining based flow cytometric analysis (reference value: 0.22 to 14.25%); assay type: functional; summary of the method: as §2
[14] = tested on: PANC-1; experiment: Induction of apoptosis in human PANC1 cells in nutrient-deprived medium assessed as early apoptotic cells at 5 uM incubated for 24 hrs by Annexin V-FITC/PI double staining based flow cytometric analysis (reference value: 0.22 to 14.25%); assay type: functional; summary of the method: as §2
[15] = tested on: PANC-1; experiment: Growth inhibition of human PANC1 cells in nutrient-rich medium at 10 uM incubated for 24 hrs by MTT assay (reference value: 0.0 +/- 3.8%); assay type: functional; settings: PANC-1, 24 h
[16] = tested on: PANC-1; experiment: Induction of apoptosis in human PANC1 cells in nutrient-deprived medium assessed as live cells at 10 uM incubated for 24 hrs by Annexin V-FITC/PI double staining based flow cytometric analysis (reference value: 85.75 to 96.8%); assay type: functional; summary of the method: as §2
[17] = tested on: PANC-1; experiment: Induction of apoptosis in human PANC1 cells in nutrient-deprived medium assessed as necrotic cells at 5 uM incubated for 24 hrs by Annexin V-FITC/PI double staining based flow cytometric analysis (reference value: 0 to 2.8%); assay type: functional; summary of the method: as §2
[18] = tested on: PANC-1; experiment: Induction of apoptosis in human PANC1 cells in nutrient-deprived medium assessed as late apoptotic cells at 20 uM incubated for 24 hrs by Annexin V-FITC/PI double staining based flow cytometric analysis (reference value: 0 to 0.9%); assay type: functional; summary of the method: as §2
[19] = tested on: PANC-1; experiment: Induction of apoptosis in human PANC1 cells in nutrient-deprived medium assessed as early apoptotic cells at 20 uM incubated for 24 hrs by Annexin V-FITC/PI double staining based flow cytometric analysis (reference value: 0.22 to 14.25%); assay type: functional; summary of the method: as §2
[20] = tested on: PANC-1; experiment: Induction of apoptosis in human PANC1 cells in nutrient-deprived medium assessed as late apoptotic cells at 10 uM incubated for 24 hrs by Annexin V-FITC/PI double staining based flow cytometric analysis (reference value: 0 to 0.9%); assay type: functional; summary of the method: as §2
[21] = tested on: PANC-1; experiment: Antitumor activity against human PANC1 cells xenografted in nude mouse assessed as reduction in tumor size at 5 to 20 mg/kg, ip administered daily for 4 weeks post tumor inoculation by Gd-DTPA based T1 weighted MRI analysis; assay type: functional, organism-based; summary of the method: as §1
[22] = tested on: PANC-1; experiment: Antitumor activity against human PANC1 cells xenografted in nude mouse assessed as reduction in tumor size at 20 mg/kg, ip administered daily for 4 weeks post tumor inoculation and observed on day 9; assay type: functional; summary of the method: as §1
[23] = tested on: PANC-1; experiment: Antitumor activity against human PANC1 cells xenografted in nude mouse assessed as reduction in tumor size at 20 mg/kg, ip administered daily for 4 weeks post tumor inoculation and observed on day 6; assay type: functional, organism-based; summary of the method: as §1
[24] = Toxicity in human PANC1 cells xenografted in nude mouse assessed as change in body weight at 5 to 20 mg/kg, ip administered daily for 4 weeks post tumor inoculation; assay type: organism-based; settings: in vivo, 672 h
Summary of the method: (§3)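 PANC-1 xenografts in nude mice, 5 per group. Daily injections of 5, 10 or 20 mg/kg for 30 days. Gemcitabine reference arm dosed at 30 mg/kg every three days, compared with untreated controls. Body weight tracked through dosing and deaths recorded. Tumour diameters measured over time and tumours weighed at endpoint. Kidneys and liver examined for lesions.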

[25] = Toxicity in human PANC1 cells xenografted in nude mouse assessed as pathological changes in kidney at 20 mg/kg, ip administered daily for 4 weeks post tumor inoculation by hematoxylin and eosin staining based assay; assay type: organism-based; settings: in vivo, 672 h; summary of the method: as §1
[26] = Toxicity in human PANC1 cells xenografted in nude mouse assessed as pathological changes in liver at 20 mg/kg, ip administered daily for 4 weeks post tumor inoculation by hematoxylin and eosin staining based assay; assay type: organism-based; settings: in vivo, 672 h; summary of the method: as §1
[27] = tested on: PANC-1; experiment: Induction of apoptosis in human PANC1 cells in nutrient-deprived medium incubated for 24 hrs by Annexin V-FITC/PI double staining based flow cytometric analysis; assay type: functional, cell-based; summary of the method: as §2
[28] = tested on: PANC-1; experiment: Induction of autophagy in human PANC1 cells in nutrient-deprived medium assessed as reduction in percentage area of LC3 at 10 uM incubated for 24 hrs by DAPI staining based confocal microscopic analysis; assay type: functional, cell-based
Summary of the method: (§4)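 LC3-transfected PANC-1 cells under NNC, NDC, or NDC plus 10 µM compound. Cells co-labeled for LC3B and DAPI and imaged by confocal microscopy. LC3 puncta number, percentage area and mean intensity quantified.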

[29] = tested on: PANC-1; experiment: Antitumor activity against human PANC1 cells xenografted in nude mouse assessed as reduction in tumor weight at 20 mg/kg, ip administered daily for 4 weeks post tumor inoculation; assay type: functional, organism-based; summary of the method: as §1
[30] = tested on: PANC-1; experiment: Inhibition of colony formation in human PANC1 cells in nutrient-deprived medium treated for 24 hrs followed by compound washout and subsequent incubation for 14 days by crystal violet staining based assay; assay type: functional, cell-based
Summary of the method: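 Clonogenic assay of PANC-1 under NDC across several concentrations. Surviving colonies counted, mean ± S.D., n = 3.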

[31] = tested on: PANC-1; experiment: Inhibition of autophagy in human PANC1 cells in nutrient-deprived medium assessed as reduction in LC3-2 expression level at 10 uM incubated for 1 to 6 hrs by Western blot analysis
[32] = Toxicity in human PANC1 cells xenografted in nude mouse assessed as mortality at 5 to 20 mg/kg, ip administered daily for 4 weeks post tumor inoculation; assay type: organism-based; settings: in vivo, 672 h; summary of the method: as §3
[33] = tested on: PANC-1; experiment: Induction of autophagy in human PANC1 cells in nutrient-deprived medium assessed as reduction in mean intensity of LC3 at 10 uM incubated for 24 hrs by DAPI staining based confocal microscopic analysis; assay type: functional, cell-based; summary of the method: as §4
[34] = tested on: PANC-1; experiment: Antitumor activity against human PANC1 cells xenografted in ip dosed nude mouse assessed as reduction in tumor size administered daily for 4 weeks post tumor inoculation and observed on day 21 to 30; assay type: functional, organism-based; summary of the method: as §1
[35] = Cytotoxicity against mouse NCTC-1469 cells up to 20 uM incubated for 24 hrs by MTT assay; assay type: cell-based
[36] = tested on: PANC-1; experiment: Inhibition of autophagy in human PANC1 cells in nutrient-deprived medium assessed as accumulation of SQSTM1 protein at 10 uM incubated for 1 to 6 hrs by Western blot analysis

## Nc1ccn([C@@H]2O[C@H](CO)[C@@H](O)C2(F)F)c(=O)n1 [GEMCITABINE]
[1]
  Activity: Non-Toxic
[2]
  Activity: Active
[3]
  Activity: Non-Toxic
[4]
  Activity: Non-Toxic
[5]
  Activity: Active

## COc1cc(C[C@H]2C(=O)OC[C@@H]2Cc2ccc(OC)c(OC)c2)ccc1O [ARCTIGENIN]
[6]
  Activity: 2.23%
[7]
  Activity: 5.64%
[8]
  IC50: 2.2 µM
[9]
  inhibition at 10 µM: 79.1%
[10]
  Activity: 83.08%
[11]
  Activity: 6.29%
[12]
  Activity: 8.66%
[13]
  Activity: 1.03%
[14]
  Activity: 1.43%
[15]
  inhibition at 10 µM: 66.8%
[16]
  Activity: 4.13%
[17]
  Activity: 6.84%
[18]
  Activity: 90.44%
[19]
  Activity: 1.06%
[20]
  Activity: 89.2%

## CC(C)=CCC/C(C)=C/CC1Cc2c(OCCCNC(=O)c3cccs3)cc(=O)n(CCCO)c2CC1(C)C (stereo unspecified)
[21]
  Activity: Active
[22]
  Activity: 71.25 mm3
[23]
  Activity: inactive
[24]
  Activity: Non-Toxic
[25]
  Activity: Non-Toxic
[6]
  Activity: 1.56%
[7]
  Activity: 0.14%
[8]
  IC50: 4.9 µM
[26]
  Activity: Non-Toxic
[27]
  Activity: Dose-dependent effect
[9]
  inhibition at 10 µM: 72.8%
[28]
  Activity: Active
[10]
  Activity: 26%
[11]
  Activity: 4.36%
[29]
  Activity: Active
[30]
  inhibition: Dose-dependent effect
[12]
  Activity: 38.56%
[31]
  Activity: Active
[32]
  Activity: Non-Toxic
[13]
  Activity: 41.58%
[33]
  Activity: Active
[14]
  Activity: 35.35%
[34]
  Activity: Dose-dependent effect
[15]
  inhibition at 10 µM: 11.5%
[16]
  Activity: 20.25%
[17]
  Activity: 0.09%
[18]
  Activity: 91.74%
[35]
  Activity: Non-Toxic
[36]
  Activity: Active
[19]
  Activity: 2.34%
[20]
  Activity: 38.03%
